{"data": "Measured values collected from several papers", "SIGMAR1": "Sigma non-opioid intracellular receptor 1 (SIGMAR1, Homo sapiens, UniProt Q99720)", "BMX": "Cytoplasmic tyrosine-protein kinase BMX (BMX, Homo sapiens, UniProt P51813)", "SLC18A3": "Vesicular acetylcholine transporter (SLC18A3, Homo sapiens, UniProt Q16572)", "HTR2A": "5-hydroxytryptamine receptor 2A (HTR2A, Homo sapiens, UniProt P28223)", "OPRK1": "Kappa-type opioid receptor (OPRK1, Homo sapiens, UniProt P41145)", "note": "Compare with care: the assays were run in different laboratories."}
{"SMILES": "CN(CCCN1c2ccccc2CCc2ccccc21)CC(=O)c1ccc(Cl)cc1", "target": "SIGMAR1", "assay": "ligand displacement, radioligand", "Ki": "7090 nM"}
{"SMILES": "Cn1cc(-c2cc(F)cc(N3CCn4c(cc5c4CCCC5)C3=O)c2CO)cc(Nc2ccc(N3CCN(C4COC4)CC3)cn2)c1=O", "target": "BMX", "assay": "enzyme activity, inhibitor, FRET", "Ki": "83.2 nM"}
{"SMILES": "O=C(c1ccc(F)cc1)C1CCN(C2Cc3c(cccc3OCCF)CC2O)CC1 (single isomer, unassigned; (-))", "target": "SLC18A3", "assay": "ligand displacement, radioligand", "Ki": "6.98 nM"}
{"SMILES": "Fc1ccc2c(C3CCCNC3)noc2c1 (racemic)", "target": "HTR2A", "assay": "ligand displacement, radioligand", "setting": "cell membranes", "Ki": "284 nM"}
{"SMILES": "Cn1cc(-c2cccc(N3CCc4c(sc5c4CC(C)(C)C5)C3=O)c2CO)cc(Nc2ccncn2)c1=O", "target": "BMX", "assay": "enzyme activity, inhibitor, FRET", "Ki": "> 3330 nM"}
{"SMILES": "[C-]#[O+]", "target": "cooS2 (Carboxydothermus hydrogenoformans, UniProt Q9F8A8)", "assay": "enzyme activity, inhibitor", "Ki": "5400 nM"}
{"SMILES": "COc1cc2c(cc1OC)CN(CCc1ccc(NC(=O)c3cccc4c(=O)c5cccc(OC)c5[nH]c34)cc1)CC2", "target": "SIGMAR1", "assay": "ligand displacement, radioligand", "Ki": "> 10000 nM"}
{"SMILES": "CCCC[C@@H](NC(=O)[C@@H](N)Cc1c(C)cc(O)cc1C)C(=O)NCC(=O)N[C@@H](Cc1ccc(F)cc1)C(=O)N(C)CCC[C@@]1(c2ccc(F)cc2)OCc2cc(C#N)ccc21", "target": "OPRK1", "assay": "cell-free assay", "Ki": "3 nM"}
{"SMILES": "CNC(=O)[C@H]1[Se][C@@H](n2cnc3c(NCc4cccc(Cl)c4)nc(Cl)nc32)[C@H](O)[C@@H]1O", "target": "Adenosine receptor A2a (ADORA2A, Homo sapiens, UniProt P29274)", "assay": "ligand displacement, radioligand", "setting": "cell membranes", "Ki": "~200 nM"}
{"SMILES": "N[C@@H](C[C@]1(C(=O)O)C[C@H]2OC[C@@H](O)[C@@H](O)[C@H]2O1)C(=O)O", "target": "Glutamate receptor ionotropic, kainate 2 (Grik2, Rattus norvegicus, UniProt P42260, Y443F)", "assay": "ligand displacement, radioligand", "Ki": "895 nM"}
{"SMILES": "OCCOCCN1CCN(C(c2ccccc2)c2ccc(Cl)cc2)CC1 (stereo not shown)", "target": "SIGMAR1", "assay": "ligand displacement, radioligand", "Ki": "437 nM"}
{"SMILES": "Cc1cccc(Cc2ccc3c(c2)CN(C(=O)[C@@H](N)Cc2c(C)cc(O)cc2C)CC3)c1", "target": "OPRK1", "assay": "ligand displacement, radioligand", "setting": "cell membranes", "Ki": "2.7 nM"}
{"SMILES": "CN1CCN(CCc2ccc(Cl)c(Cl)c2)CC1", "target": "SIGMAR1", "assay": "ligand displacement, radioligand", "Ki": "9.48 nM"}
{"SMILES": "Cc1cc(O)cc(C)c1C[C@H](N)C(=O)N1CCc2ccc(Cc3cccc(N)c3)cc2C1", "target": "OPRK1", "assay": "ligand displacement, radioligand", "setting": "cell membranes", "Ki": "28 nM"}
{"SMILES": "Cc1nc2n(c(=O)c1CCN(C)CCc1c[nH]c3ccccc13)CCCC2", "target": "HTR2A", "assay": "ligand displacement, radioligand", "setting": "cell membranes", "Ki": "237 nM"}
{"SMILES": "CN(C)CCCC1(c2ccc(F)cc2)OCc2cc(C#N)ccc21 (stereo not shown)", "target": "SIGMAR1", "assay": "ligand displacement, radioligand", "Ki": "182 nM"}
{"SMILES": "CCCN1CCC[C@@H]2Cc3n[nH]cc3C[C@H]21", "target": "SLC18A3", "assay": "ligand displacement, radioligand", "Ki": "> 1000 nM"}
{"SMILES": "O=C(CN1CCC(CN2Cc3ccccc3C2=O)CC1)c1ccc(F)cc1", "target": "SIGMAR1", "assay": "ligand displacement, radioligand", "Ki": "1740 nM"}
{"SMILES": "CCOC(=O)C(CC)(CCCSC)NC(=O)c1ccc(C2CC2)c(Cc2ccc(F)cc2)n1 (stereo not shown)", "target": "Cannabinoid receptor 1 (CNR1, Homo sapiens, UniProt P21554)", "assay": "ligand displacement, radioligand", "setting": "cell membranes", "Ki": "8.5 nM"}
